These results are taken from ChEMBL document CHEMBL4043276, “Design, synthesis and biological evaluation of 2-acetyl-5-O-(amino-alkyl)phenol derivatives as multifunctional agents for the treatment of Alzheimer's disease” (Bioorg Med Chem Lett, 2017).

Where only a bound is given, the exact number is not on record here.

Series [1] is described as follows: Effective permeability of the compound by PAMPA. In kind it is physicochemical. The settings on record: read-out: Peff.
The target of the next series is Acetylcholinesterase (Electrophorus electricus, UniProt O42275). Put plainly: Inhibition of electric eel AChE using acetylthiocholine as substrate incubated for 15 mins by Ellman's method.
Sequence of Acetylcholinesterase (O42275 whole entry): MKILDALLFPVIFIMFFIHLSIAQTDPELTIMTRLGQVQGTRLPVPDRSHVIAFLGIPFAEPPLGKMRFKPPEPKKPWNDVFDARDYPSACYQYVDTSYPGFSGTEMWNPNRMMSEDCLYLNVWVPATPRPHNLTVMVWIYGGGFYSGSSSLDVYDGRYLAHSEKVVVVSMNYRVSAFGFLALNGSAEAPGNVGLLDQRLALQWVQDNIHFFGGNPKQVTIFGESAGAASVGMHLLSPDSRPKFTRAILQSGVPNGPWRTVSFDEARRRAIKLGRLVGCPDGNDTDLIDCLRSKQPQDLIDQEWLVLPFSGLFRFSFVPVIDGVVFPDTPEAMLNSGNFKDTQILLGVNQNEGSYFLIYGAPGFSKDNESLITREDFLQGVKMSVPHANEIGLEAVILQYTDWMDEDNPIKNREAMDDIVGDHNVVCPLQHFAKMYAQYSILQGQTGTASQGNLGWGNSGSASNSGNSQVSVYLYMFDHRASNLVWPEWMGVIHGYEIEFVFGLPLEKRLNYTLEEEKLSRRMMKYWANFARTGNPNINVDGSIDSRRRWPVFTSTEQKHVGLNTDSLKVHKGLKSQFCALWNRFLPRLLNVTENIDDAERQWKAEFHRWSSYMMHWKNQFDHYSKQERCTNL
A short description of series [2]: Antioxidant activity assessed as trolox equivalent of […]-induced radical scavenging activity measured every minute for 90 mins by ORAC fluorescein assay. In kind it is functional. In a few lines: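 Measured by the ORAC-FL fluorescein method. Values are given as μM Trolox equivalent per μM of test compound.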
For series [3], the target named is BuChE (butyrylcholinesterase) (Equus caballus, UniProt P81908). Put plainly: Inhibition of equine serum BuChE at 50 uM incubated for 15 mins by Ellman's method relative to control. Particulars: horse. In general terms: In Ellman's method for cholinesterases, released thiocholine reacts with DTNB.
Sequence of BuChE (butyrylcholinesterase) (P81908 whole entry): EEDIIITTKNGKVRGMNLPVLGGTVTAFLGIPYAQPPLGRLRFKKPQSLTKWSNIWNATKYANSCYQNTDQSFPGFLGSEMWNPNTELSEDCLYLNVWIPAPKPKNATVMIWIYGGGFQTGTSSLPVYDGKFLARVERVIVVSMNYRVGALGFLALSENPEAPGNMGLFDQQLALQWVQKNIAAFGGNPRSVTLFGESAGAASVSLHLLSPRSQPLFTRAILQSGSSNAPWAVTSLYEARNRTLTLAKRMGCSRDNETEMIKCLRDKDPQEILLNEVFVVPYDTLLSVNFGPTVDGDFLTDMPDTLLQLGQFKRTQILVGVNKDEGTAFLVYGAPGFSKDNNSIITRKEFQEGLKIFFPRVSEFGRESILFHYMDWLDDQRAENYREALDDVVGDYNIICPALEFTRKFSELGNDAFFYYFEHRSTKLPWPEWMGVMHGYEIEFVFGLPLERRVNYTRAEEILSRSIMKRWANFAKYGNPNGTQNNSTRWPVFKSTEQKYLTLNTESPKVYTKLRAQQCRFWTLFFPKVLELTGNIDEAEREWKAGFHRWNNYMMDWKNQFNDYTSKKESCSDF
Series [4] deals with T1, Amine oxidase [flavin-containing] B (Homo sapiens, UniProt P27338).
T1 sequence (P27338 whole entry): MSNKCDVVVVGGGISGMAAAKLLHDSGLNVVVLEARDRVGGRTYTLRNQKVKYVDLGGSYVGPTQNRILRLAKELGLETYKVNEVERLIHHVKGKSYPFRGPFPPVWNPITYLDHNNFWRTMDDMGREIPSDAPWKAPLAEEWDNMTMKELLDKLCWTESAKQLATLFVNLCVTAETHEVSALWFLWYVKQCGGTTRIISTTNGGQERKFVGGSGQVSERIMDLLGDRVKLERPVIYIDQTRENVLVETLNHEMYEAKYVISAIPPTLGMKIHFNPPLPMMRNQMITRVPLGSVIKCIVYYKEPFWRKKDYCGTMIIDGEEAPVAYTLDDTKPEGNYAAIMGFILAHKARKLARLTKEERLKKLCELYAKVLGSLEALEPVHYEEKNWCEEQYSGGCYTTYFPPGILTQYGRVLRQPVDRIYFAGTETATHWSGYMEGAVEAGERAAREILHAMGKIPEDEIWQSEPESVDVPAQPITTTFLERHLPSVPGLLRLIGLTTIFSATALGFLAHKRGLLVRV

Series [5] has as its target T2, Amine oxidase [flavin-containing] A (Homo sapiens, UniProt P21397).
T2 sequence (P21397 whole entry): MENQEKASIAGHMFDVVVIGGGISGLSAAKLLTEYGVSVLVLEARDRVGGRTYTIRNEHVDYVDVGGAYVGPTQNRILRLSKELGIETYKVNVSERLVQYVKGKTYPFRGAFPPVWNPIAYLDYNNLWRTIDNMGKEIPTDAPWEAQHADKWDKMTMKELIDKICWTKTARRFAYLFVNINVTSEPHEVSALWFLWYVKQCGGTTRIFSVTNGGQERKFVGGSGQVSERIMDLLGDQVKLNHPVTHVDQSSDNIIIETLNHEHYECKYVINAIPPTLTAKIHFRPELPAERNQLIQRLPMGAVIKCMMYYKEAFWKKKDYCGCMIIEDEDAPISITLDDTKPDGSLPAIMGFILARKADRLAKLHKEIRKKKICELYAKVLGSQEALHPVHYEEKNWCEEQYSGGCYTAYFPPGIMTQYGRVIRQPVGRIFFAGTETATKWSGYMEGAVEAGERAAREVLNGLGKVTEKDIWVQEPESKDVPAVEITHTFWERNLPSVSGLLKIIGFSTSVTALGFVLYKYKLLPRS
Put plainly: Inhibition of recombinant human MAO-A at 10 uM using kynuramine as substrate after 30 mins by fluorescence method relative to control. Particulars: 0.5 h.

A further series addresses Cholinesterase (Equus caballus, UniProt P81908). It is filed as ADME.
A short description of series [6]: Selectivity index, ratio of IC50 for equine serum BuChE to IC50 for electric eel AChE. Put shortly:
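IC50 values for E. electricus AChE and equine serum BuChE came from a modified Ellman assay, each the mean of three independent experiments run in triplicate. The selectivity index is the ratio of the two IC50 values.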

The target of series [7] is Acetylcholinesterase (Electrophorus electricus) (UniProt O42275). Put plainly: Inhibition of electric eel AChE at 50 uM using acetylthiocholine as substrate incubated for 15 mins by Ellman's method relative to control.
Sequence of Acetylcholinesterase (Electrophorus electricus) (O42275 24-633 limits assumed): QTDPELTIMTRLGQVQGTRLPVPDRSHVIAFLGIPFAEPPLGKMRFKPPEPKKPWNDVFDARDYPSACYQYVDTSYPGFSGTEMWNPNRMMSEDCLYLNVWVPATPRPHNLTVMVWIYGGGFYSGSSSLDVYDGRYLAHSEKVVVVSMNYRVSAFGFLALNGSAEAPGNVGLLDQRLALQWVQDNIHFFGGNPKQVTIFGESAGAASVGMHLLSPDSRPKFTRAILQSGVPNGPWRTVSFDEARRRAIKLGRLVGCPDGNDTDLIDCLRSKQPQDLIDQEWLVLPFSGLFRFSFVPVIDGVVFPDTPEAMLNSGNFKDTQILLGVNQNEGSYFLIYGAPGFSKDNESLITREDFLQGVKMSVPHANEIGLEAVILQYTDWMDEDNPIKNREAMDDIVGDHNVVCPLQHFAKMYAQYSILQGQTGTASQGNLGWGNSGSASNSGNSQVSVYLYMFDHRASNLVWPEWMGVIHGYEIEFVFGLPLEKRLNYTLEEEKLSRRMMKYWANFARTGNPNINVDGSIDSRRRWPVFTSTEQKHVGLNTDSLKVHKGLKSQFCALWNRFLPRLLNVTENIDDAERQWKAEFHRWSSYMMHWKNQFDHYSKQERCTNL

Sequence of Cholinesterase (P81908 whole entry): as the sequence (P81908 whole entry) above

For the molecule `C[C@]12CC[C@H]3[C@@H](CCC4=CC(=O)CC[C@@]43C)[C@@H]1CC[C@@H]2O` [TESTOSTERONE], the Papp in series [1] fell in the range of 16.3 to 17 ×10⁻⁶ cm/s.
In the case of `CC(=O)c1ccc(OCCCCCCN2CCN(c3ncccn3)CC2)cc1O`, the IC50 (commonly the concentration that inhibits the measured activity by half) against Acetylcholinesterase is 57 µM; in series [4], 34.6 µM. In addition, the Activity in series [2] stood at 0.98 equiv. Besides, the inhibition (as a rule, the change of the read-out against control, counted positive when it falls) at 0.25 h, 50 µM in [3] was under 5%. For the same molecule, in [5], the inhibition at 10 µM was under 5%.
Turning to `CC(=O)c1ccc(OCCCCN2CCN(c3ncccn3)CC2)cc1O`, the half-maximal inhibitory concentration (IC50) on Acetylcholinesterase was determined as 27.5 µM; in series [4], 15.2 µM. Besides, the Activity in [2] was determined as 0.98 equiv. The inhibition at 0.25 h, 50 µM in series [3] is under 5%. Moreover, the inhibition at 10 µM in [5] is under 5%.
As for `CC(=O)c1ccc(OCCCN2CCN(c3ccccn3)CC2)cc1O`, the IC50 against Acetylcholinesterase amounted to 15.2 µM; in series [4], 11.7 µM. In addition, in series [2], the Activity is 0.98 equiv. The inhibition at 0.25 h, 50 µM in series [3] is 8.8%. Besides, in [5], the inhibition at 10 µM is under 5%.
For `CC(=O)c1ccc(OCCCCCCN2CCN(Cc3ccccc3)CC2)cc1O`, the half-inhibitory concentration (IC50) was 16.8 µM at Acetylcholinesterase, 30.8 µM in series [4] and 75.4 µM against Cholinesterase. Moreover, the Activity in series [2] came to 1.3 equiv. In addition, the inhibition at 10 µM in [5] was under 5%. Also, the Ratio IC50 in series [6] is 4.5.
As for `CCn1cc(C(=O)O)c(=O)c2cc(F)c(N3CCNCC3)nc21` [ENOXACIN], the Papp in series [1] lay within 0.47 to 0.9 ×10⁻⁶ cm/s.
Consider `CC(=O)c1ccc(OCCCCN2CCCC2)cc1O`, for which the IC50 against Acetylcholinesterase is 16.7 µM; in series [4] it was 1.8 µM. Besides, in [2], the Activity stood at 1 equiv. This molecule returned an inhibition at 0.25 h, 50 µM in series [3] of 18.4%. The inhibition at 10 µM in series [5] is under 5%.
For `CC(=O)c1ccc(OCCCCCN2CCCCC2)cc1O` the same measures were 5.5 µM, 6.1 µM, 1.1 equiv, 27.9% and under 5%.
For `CC(=O)c1ccc(OCCCCCCN2CCCC2)cc1O`, the IC50 on Acetylcholinesterase stood at 3.9 µM; in series [4], 12.2 µM; against Cholinesterase, 46.5 µM. In addition, in series [2], the Activity is 1 equiv. The inhibition at 10 µM in series [5] was under 5%. Also, the Ratio IC50 in series [6] came out at 11.9.
Regarding `CCn1cc(C(=O)O)c(=O)c2cc(F)c(N3CCNCC3)cc21` [NORFLOXACIN], the Papp in series [1] was 0.1 to 0.42 ×10⁻⁶ cm/s.
`CC(=O)c1ccc(OCCCCN2CCN(c3ccccn3)CC2)cc1O`: the concentration for half-maximal inhibition (IC50) at Acetylcholinesterase worked out at 18.4 µM; in [4], 12 µM. Besides, the Activity in series [2] came out at 1.1 equiv. The inhibition at 0.25 h, 50 µM in [3] is under 5%. In series [5], the inhibition at 10 µM is under 5%.
Take `CC(=O)c1ccc(OCCCCCN2CCN(Cc3ccccc3)CC2)cc1O`: the IC50 came out at 8.5 µM against Acetylcholinesterase, 26.8 µM in series [4] and 46.1 µM at Cholinesterase. Also, in series [2], the Activity amounted to 1.3 equiv. The inhibition at 10 µM in series [5] was under 5%. For the same molecule, the Ratio IC50 in [6] was found to be 5.4.
As for `CC(=O)c1ccc(OCCCCCN2CCN(c3ccccn3)CC2)cc1O`, the figures for the concentration for half-maximal inhibition (IC50) (against Acetylcholinesterase; in [4]) were 21.9 µM and 16.7 µM, respectively. In addition, the Activity in series [2] came to 0.99 equiv. Also, the inhibition at 0.25 h, 50 µM in [3] was under 5%. The inhibition at 10 µM in series [5] was under 5%.
`CC(=O)c1ccc(OCCCCN2CCN(Cc3ccccc3)CC2)cc1O`: the concentration for half-maximal inhibition (IC50) was 2.2 µM against Acetylcholinesterase and 15.9 µM in [4]. Moreover, in series [2], the Activity was 1.4 equiv. Moreover, in series [3], the inhibition at 0.25 h, 50 µM amounted to 11.5%. Besides, the inhibition at 10 µM in series [5] was under 5%.
For `CC(=O)c1ccc(OCCCCN2CCCCC2)cc1O` the same measures were 8.8 µM, 2.5 µM, 1 equiv, 21.4% and under 5%.
For `CC(=O)c1ccc(OCCCN2CCCC2)cc1O`, the results for the IC50 (against Acetylcholinesterase; in series [4]) were 41.3 µM and 0.62 µM, respectively. Further, the Activity in series [2] was 1 equiv. The molecule also came in with an inhibition at 0.25 h, 50 µM in series [3] of under 5%. For the same molecule, the inhibition at 10 µM in series [5] is under 5%.
In the case of `CC(=O)c1ccc(OCCCN2CCCCC2)cc1O`, the IC50 at Acetylcholinesterase was found to be 29.2 µM; in series [4] it was 2.8 µM. Besides, the Activity in [2] is 1.1 equiv. This molecule displayed an inhibition at 0.25 h, 50 µM in series [3] of under 5%. Also, in series [5], the inhibition at 10 µM was under 5%.
With `CC(=O)c1ccc(OCCCN2CCN(c3ncccn3)CC2)cc1O`, the IC50 is 26.3 µM on Acetylcholinesterase and 15.1 µM in series [4]. Also, in series [2], the Activity came out at 0.95 equiv. The inhibition at 0.25 h, 50 µM in series [3] is under 5%. In addition, the inhibition at 10 µM in [5] is under 5%.
Turning to `Cn1c(=O)c2[nH]cnc2n(C)c1=O.O` [THEOPHYLLINE], in series [1], the Papp lay within 0.1 to 0.12 ×10⁻⁶ cm/s.
On the same count and under the same terms, as for `Clc1cccc(Cl)c1N=C1NCCN1` [CLONIDINE], the figure is 5.1 to 5.3 ×10⁻⁶ cm/s.
On the same count and under the same terms, then `CN1C(C(=O)Nc2ccccn2)=C(O)c2ccccc2S1(=O)=O` [PIROXICAM], with 0.72 to 2.5 ×10⁻⁶ cm/s.
As for `CC(=O)c1ccc(O)cc1O`, the Activity in series [2] amounted to 2.5 equiv. The inhibition at 0.25 h, 50 µM in series [3] is under 5%. This molecule also displayed an inhibition in series [7] of under 5%.
On to `CC(=O)c1ccc(OCCCCCCN2CCCCC2)cc1O`, for which the 50% inhibitory concentration (IC50) at Acetylcholinesterase worked out at 2.9 µM; in [4], 26.6 µM; against Cholinesterase it was 45.7 µM. Moreover, in [2], the Activity was determined as 0.98 equiv. In addition, the inhibition at 10 µM in series [5] is under 5%. In [6], the Ratio IC50 turned out to be 15.8.
Consider `CC(=O)c1ccc(OCCCCCN2CCN(c3ncccn3)CC2)cc1O`, for which the IC50 came out at 51.8 µM against Acetylcholinesterase, 15.5 µM in series [4] and 137 µM against Cholinesterase. Moreover, in [2], the Activity was determined as 1 equiv. In addition, in series [5], the inhibition at 10 µM is under 5%. The Ratio IC50 in [6] turned out to be 2.6.
Regarding `CC(=O)c1ccc(OCCCCCN2CCCC2)cc1O`, the IC50 amounted to 6.3 µM at Acetylcholinesterase, 3.5 µM in [4] and 37.2 µM at Cholinesterase. For the same molecule, in series [2], the Activity amounted to 1 equiv. In [5], the inhibition at 10 µM was under 5%. In addition, in series [6], the Ratio IC50 turned out to be 5.9.
As for `CC(=O)c1ccc(OCCCCCCN2CCN(c3ccccn3)CC2)cc1O`, the 50% inhibitory concentration (IC50) came to 25.8 µM at Acetylcholinesterase and 20.7 µM in series [4]. The Activity in series [2] was 1.1 equiv. Moreover, the inhibition at 0.25 h, 50 µM in series [3] was under 5%. In series [5], the inhibition at 10 µM was under 5%.
On to `Cn1c(=O)c2c(ncn2C)n(C)c1=O` [CAFFEINE], for which, in [1], the Papp lay in the range of 1.28 to 1.3 ×10⁻⁶ cm/s.
